From PubChem
Most compounds without a hit are left out; they make up all but 1.2% or so of the library.
CAL PDZ FP-1: CAL PDZ peptide-binding inhibitors, primary screen, biochemical, fluorescence polarization, Cer-tagged CAL PDZ, HTS | Golgi-associated PDZ and coiled-coil motif-containing protein (Homo sapiens), Q9HD26 | purified CAL PDZ, TMR-peptide fluorescence polarization, 1 h | inhibition, % at 20 µM | 330,000 tested, 0.02% active;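 active = highest replicate inhibition of at least 40%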
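material = purified tagged CAL PDZ domain construct (CerCALP) | buffer or medium = sodium phosphate/NaCl buffer pH 7.4 with TCEP, IgG, Thesit | reagent = TMR-labelled reporter peptide T*-PRC34 bound in PDZ groove | incubation = 1 h room-temperature incubation prior to read | measured by = fluorescence polarization (mP) | evaluation = percent inhibition from loss of millipolarization | control set = unlabelled peptide and DMSO controls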
ARNT TACC3 PPI: disruptors of ARNT/TACC3 protein interaction, primary screen, biochemical, AlphaScreen, single concentration. Transforming acidic coiled-coil-containing protein 3 (Homo sapiens), Q9Y6A5. AlphaScreen His-ARNT PAS-B/GST-TACC3 binding, luminescence; TACC3 fragment carries E629A point mutation. AID 623870, 2012. 390,000 tested, 0.66% active. inhibition, % at 9.99 µM;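 active = mean inhibition of replicates at least 50% and at least half of replicates each reaching 50%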
CAL PDZ FP-2: untagged CAL PDZ binding inhibitors, primary screen, biochemical, fluorescence polarization, HTS; Golgi-associated PDZ and coiled-coil motif-containing protein (Homo sapiens), Q9HD26; purified CAL PDZ, TMR-peptide fluorescence polarization, 1 h; inhibition, % at 24.9 µM; 300,000 tested, 0.92% active;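 active = mean inhibition of at least 30% with at least half of replicates also reaching 30%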
CaV13 ICDI inh: Primary screen for inhibitors of IQ motif and Ca2+-dependent inactivation inhibitor domain binding in CACNA1D, Förster resonance energy transfer in living cells, … | HEK cells, CFP/YFP FRET ICDI-IQ, plate reader, 10 min; percent FRET-ratio fall versus neutral wells | inhibition, % at 12.3 µM | 340,000 tested, 0.098% active | AID 743397;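 active = mean replicate inhibition of at least 30% and at least 1% of replicates passing that level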
ARNT Alpha ctr: AlphaScreen signal interference compounds, dose response, artefact control for ARNT-TACC3 interaction inhibitor project, biochemical, luminescence, cherry-pick; shares compounds with ARNT TACC3 PPI; His-ARNT PASB-GST AlphaScreen artifact counter-screen; AC50, µM (doses to about 68 µM); 1,200 tested, 50% active; AID 651705, 2012;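 active = every separate test run was called active for a drop in luminescence, with AC50 within twice the top valid dose, actives reach about 71 µM in these data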
A number is an active result; – = inactive; · = no result shown; + = active, no number.

SMILES	CAL PDZ FP-1	ARNT TACC3 PPI	CAL PDZ FP-2	CaV13 ICDI inh	ARNT Alpha ctr
CC(C)(C)c1cc(C(=O)NCCCn2ccnc2)cc(C(C)(C)C)c1	–	60.7	–	–	–
O=C(CCN1CCCCC1)NCC[C@@H]1CC[C@H](NS(=O)(=O)c2cccc(F)c2)[C@@H](CO)O1	·	–	·	·	·
CN(C)C(=O)c1cccc(-c2ccc3c(c2)[C@@H]2[C@@H](CCN2C(=O)c2cccnc2)[C@@H](CO)N3)c1	·	65	·	·	–
C[C@H]1CN([C@@H](C)CO)C(=O)c2cccc(NS(=O)(=O)c3cccs3)c2O[C@H]1CN(C)C	·	–	·	·	·
CCC(=O)NC(c1ccc(C)cc1)c1ccc2cccnc2c1O (stereo not drawn)	–	35	–	–	28µM
C[C@H]1CN([C@@H](C)CO)C(=O)c2cc(NC(=O)c3ccncc3)ccc2O[C@@H]1CN(C)Cc1ccc(C(=O)O)cc1	·	–	·	·	·
O=C(COC(=O)c1ccc(OC(F)F)cc1)NC(=O)NC1CCCC1	–	–	–	–	·
CC(Nc1ccc(S(=O)(=O)N2CCN(C)CC2)cc1[N+](=O)[O-])c1ccccc1 (stereo not drawn)	–	–	·	–	·
Oc1ccc(CNC2CCc3ccccc32)c2cccnc12 (stereo not drawn)	·	·	·	·	3.2µM
CO[C@H]1CN(C)C(=O)c2cc(NC(=O)c3ccccc3F)ccc2OC[C@@H](C)N(CC2CC2)C[C@H]1C	·	–	·	·	·
Cc1ccc(S(=O)(=O)Nc2ccc3c(c2)CC(=O)N([C@H](C)CO)C[C@H](C)[C@@H](CN(C)C)O3)cc1	·	–	·	·	·
Cc1cccc(C)c1Nc1c(-c2ccccn2)nc2ccccn12	–	65	–	–	18µM
COc1cccc(CNC(=O)COC(=O)c2ccc(C(=O)c3ccccc3)cc2)c1	–	55	–	–	–
CCOC(=O)c1cnc(Nc2nc3ccccc3o2)nc1CN1CCN(C)CC1	–	55	–	–	41µM
O=C(Nc1nnc(-c2ccccc2)s1)c1cc(-c2ccccc2)on1	·	·	·	·	–
CN1C(=O)c2cc(NC(=O)C3CCOCC3)ccc2OC[C@H]2O[C@@H](CC(=O)NC3CCCC3)CC[C@@H]21	·	–	·	·	·
Fc1ccc(CCNc2ncnc3[nH]ncc23)cc1	–	–	·	–	·
CCCNC(=O)N(C)C[C@H]1Oc2ncc(-c3ccc(F)cc3)cc2C(=O)N([C@@H](C)CO)C[C@H]1C	·	–	·	·	·
O=C(NCCN1CCOCC1)c1cc(-c2ccccc2)on1	–	–	–	–	–
COc1ccccc1CNC(=O)C[C@@H]1C[C@H]2c3cc(NC(=O)C4CCOCC4)ccc3O[C@H]2[C@@H](CO)O1	·	–	·	·	·
OCCN(Cc1cccnc1)Cc1ccccn1	–	69.5	–	–	15.4µM
C[C@@H]1CCCCO[C@H](CN(C)Cc2ccc3c(c2)OCO3)[C@@H](C)CN([C@@H](C)CO)C(=O)c2cc(NC(=O)CCC(F)(F)F)ccc2O1	·	–	·	·	·
COc1cccc(/C=N/NC(=O)CNC(=O)c2cccnc2)c1O	–	59	–	–	–
O=C(NCCCn1ccnc1)c1cc2cc([N+](=O)[O-])ccc2oc1=O	–	53.5	–	–	–
CO[C@H]1CC[C@H]2CCN(C)C(=O)CCCN(C)C(=O)c3cccc(C#N)c3OC[C@H]1O2	·	–	·	·	·
SMILES	CAL PDZ FP-1	ARNT TACC3 PPI	CAL PDZ FP-2	CaV13 ICDI inh	ARNT Alpha ctr
CC(C)(C)C1=CC(=Nc2ccccc2N)C=C(C(C)(C)C)C1=O	–	53.7	–	–	1.52µM
COCc1cn(CC[C@H]2CC[C@@H](NC(=O)CCN3CCCCC3)[C@@H](CO)O2)nn1	·	–	·	·	·
CC1CCCN(S(=O)(=O)c2ccc(C(=O)Nc3nnc(C4CC4)o3)cc2)C1 (stereo not drawn)	–	51	–	·	65µM
Fc1ccc(NC(=S)Nc2cccc3cnccc23)cc1	–	–	–	–	·
O=C(C[C@@H]1C=C[C@@H](NC(=O)C2CC2)[C@H](CO)O1)NC1CCC1	·	–	·	·	·
Cc1c(CCC(=O)O)c(=O)oc2c(C)c3occ(-c4ccc(Cl)cc4)c3cc12	–	56	–	–	62µM
N#Cc1ccsc1NC(=O)c1ccccn1	–	63.8	–	–	–
C[C@@H]1CCCCO[C@H](CN(C)C(=O)Nc2ccc3c(c2)OCO3)[C@H](C)CN([C@H](C)CO)C(=O)c2cc(N(C)C)ccc2O1	·	–	·	·	·
Cc1[nH]n(-c2ccccc2)c(=O)c1/C=N/N(c1ccccc1)c1ccccc1	–	55	–	–	23µM
c1ccc(-c2cnnc(-c3ccccn3)n2)cc1	–	57	–	–	26µM
O=C(C[C@@H]1CC[C@@H]2[C@H](COC[C@@H](O)CN2Cc2nccs2)O1)NCc1ccccc1	·	–	·	·	·
Cc1nnc(NC(=O)CSc2nnc(CNC(=O)c3ccc(S(=O)(=O)N(C)C)cc3)o2)s1	–	63	–	–	–
COc1cc(-c2cc(C(=O)Nc3ccncc3)c3ccccc3n2)cc(OC)c1OC	–	–	–	–	·
O=C(C[C@H]1C[C@@H]2c3cc(NC(=O)NC4CCCC4)ccc3O[C@@H]2[C@@H](CO)O1)NCc1ccncc1	·	–	·	·	·
Cc1noc(C)c1NC(=O)N(C)C[C@H]1Oc2ccc(NC(=O)Nc3cccc4ccccc34)cc2C(=O)N([C@@H](C)CO)C[C@@H]1C	·	–	·	·	·
COc1ccccc1-c1ccc2c(c1)[C@H]1[C@H](CCN1S(=O)(=O)c1cn(C)cn1)[C@@H](CO)N2	·	–	·	·	·
COc1ccc(C)cc1NC(=O)NC1CCCCCCC1	–	–	–	–	·
O=C(c1cc(-c2ccccc2)on1)N1CCC(CO)CC1	·	·	·	·	–
C[C@H]1CN([C@@H](C)CO)C(=O)c2cccc(NC(=O)c3cnccn3)c2O[C@H]1CN(C)CC1CCCCC1	·	–	·	·	·
O=S1(=O)N=C(N/N=C/c2ccccn2)c2ccccc21	–	59	–	–	24µM
Cc1cc(NC(c2ccc(Cl)cc2)c2ccc3cccnc3c2O)no1 (stereo not drawn)	–	55	–	·	10µM
COc1cccc(CNCc2ccc(OC)c3ccccc23)c1OC	–	–	–	–	·
Cc1ccc(S(=O)(=O)CCC(=O)Nc2nc(-c3ccccn3)cs2)cc1	–	80	–	–	71µM
N=C1/C(=C\c2ccc(-c3cccc(Cl)c3)o2)C(=O)N=C2SC=C(c3ccccc3)N12	–	–	–	–	·
CNC[C@@H]1Oc2c(NS(=O)(=O)c3cccs3)cccc2C(=O)N([C@@H](C)CO)C[C@H]1C	·	+	·	·	–
CCc1ccc2c(c1)C1(NN=C(c3ccc(C)cc3)S1)C(=O)N2 (stereo not drawn)	–	61.0	–	–	2.78µM
COc1ccc(OC(=O)N(C)C[C@@H]2OCc3ccccc3-c3ccccc3C(=O)N([C@@H](C)CO)C[C@@H]2C)cc1	·	–	·	·	·
